CHOP inhibitor: inhibitors of CHOP promoter induction, primary screen, cell-based, unfolded protein response, luciferase reporter. 3.8% of 220,000 active. inhibition, % at 10 µM. CHO-K1 CHOP-promoter luciferase, tunicamycin-induced, 15-18 h;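 active = compounds that reduced the stress-induced luciferase reporter signal by more than about 70% of percent inhibition, limit read from the data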
CHOP UPR activ: activators of apoptotic CHOP UPR arm, primary screen, cell-based, CHO-CHOP luciferase reporter, luminescence, uHTS. 0.34% of 330,000 active. UPR activation; percent of tunicamycin response over DMSO baseline. AID 449763, 2010. activation, % at 10 µM;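 active = at 10 µM dose, activation of 40% or more, normalized to positive control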
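Test system: CHO CHOP reporter cells. Input: 500 CHO-CHOP cells per well. Medium: F12 with 10% FBS. Technique: luciferase luminescence. Measure: percent activation relative to tunicamycin control. Dosing: 10 µM compound, 0.5% DMSO. Timing: 16-18 h cell attachment, then 6 h compound exposure, 37 °C.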
iPSC survival up: enhancers of single-cell hiPSC survival, primary screen, ATPlite luminescence | survival enhancement, % at 20 µM | 0.044% of 360,000 active | 100% = ROCK inhibitor wells, 0% = DMSO | AID 602274, 2012; in the data active = survival enhancement above about 18%;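 also: cells exposed to compounds for 16 hours before the ATP read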
H9c2 protect: cardioprotection against H2O2-induced cell death, primary screen, uHTS, H9c2 cells, ATPLite luminescence; H9c2 cardiomyocytes, H2O2 injury protection, 2 h; protection from H2O2 cell death, % at 20 µM; 0.63% of 360,000 active; AID 588492, 2011;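 active = compounds giving at least 50% protection of heart cells from peroxide-induced death in the single-dose screen, raw or plate-pattern-corrected value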
XBP1 UPR activ: activators of adaptive XBP1 UPR arm, primary screen, cell-based, CHO-XBP1 luciferase reporter, luminescence, uHTS | 0.33% of 330,000 active | activation, % at 20 µM | IRE1-XBP1 UPR activation; percent of tunicamycin response, DMSO as zero;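 active = versus positive control, 20 µM dose yields 30% or more activation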
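Assay system: IRE1-XBP1 luciferase reporter CHO line. Input: 1000 cells/well. Buffer or medium: F12 with 10% serum. Doses: 20 µM, 1% DMSO. Times: overnight seeding at 37 °C, 6 h compound treatment at 37 °C. Technique: Steady-Glo luciferase glow luminescence, 10 min after reagent addition.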
UPR XBP1 confirm: IRE1-XBP1 UPR arm activators, confirmation, cell-based, CHO-XBP1 luciferase reporter, luminescence, single concentration; shares compounds with XBP1 UPR activ; 63% of 1,000 active; activation, % at 20 µM;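 active = reporter signal at least 30% of the positive control's activation in two or more of four replicate wells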
Each line names hits and unclear results; the compound was inactive in the other large screens (follow-up assays come after a bar, where shown). This is one part of a sample in which hits are shown more often than they occur.

CCCCCc1nc2c(c(=O)c3ccccc3n2C)c(=O)n1C1CCCCCC1	CHOP inhibitor 102.9, XBP1 UPR activ 61.2 | UPR XBP1 confirm 46.1
CC(=O)OC1C(O)C2=C3C4(C)C1C(C)(C)C(=O)CC4C3(O)C(OC(C)=O)C1(CC1C)C2=O (configuration not stated)	none (no result: CHOP inhibitor, CHOP UPR activ, H9c2 protect, XBP1 UPR activ)
C=C(C)[C@@]12OC3(c4ccccc4)O[C@@H]1C1[C@@H]4O[C@]4(CO)[C@@H](O)[C@]4(O)C(=O)C(C)=C[C@H]4[C@@]1(O3)[C@H](C)[C@H]2OC(=O)/C=C/C=C/c1ccccc1 (some centres not stated)	iPSC survival up 41.6, XBP1 UPR activ 47.0 (no result: CHOP inhibitor) | UPR XBP1 confirm 60.9
CCCCCc1nc2ccccc2c(=O)n1-c1ccccc1[N+](=O)[O-]	none
CCN(CC)c1ccc(N=Cc2c(O)n(-c3ccc(Cl)cc3)c(=O)[nH]c2=O)cc1	XBP1 UPR activ 166.9 | UPR XBP1 confirm 48.3
c1ccc2oc(-c3ccc4c(c3)CNCc3cnnn3-4)cc2c1	none (no result: CHOP inhibitor, CHOP UPR activ, XBP1 UPR activ)
